The data set in a line: Toxicity liver stage against HepG2, at 10uM. The arrangement: test concentration 10 uM, cell line HepG2-A16-CD81EGFP. Conditions: human, HepG2-A16-CD81EGFP cells; read-out: INHIBITION
In kind it is cell-based. The gist of the method:
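Uninfected HepG2-A16-CD81EGFP cells, 3 × 10^3 per well, 1536-well, plated on prespotted compound at 10 μM final, parasite-free screening media added to match infected plates; puromycin 10 μM positive, DMSO 0.5% negative; run in parallel with 48 h PbLuc assay at 37 °C, 5% CO2; viability by CellTiter-Glo luminescence, normalized to controls.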

Molecules are shown by their SMILES.

Turning to `Cc1cc(C)c2cc(C(=O)N3CCN(Cc4ccco4)CC3)[nH]c2c1`, the cytotoxicity at 10 µM is -51.4%.
With `O=C(CCc1ccccc1)C1CCCN(C(=O)c2ncc(F)cc2F)C1` (configuration not stated), the cytotoxicity at 10 µM was -17.4%.
With `O=C(CN1CC(c2ccccc2)CC1=O)NCc1cc2n(n1)CCNC2` (configuration not stated), the cytotoxicity at 10 µM is 1.05%.
Turning to `O=C([C@H]1CCCO1)N1CCCC2(CCN(Cc3ccncc3)C2=O)C1` (some centres not stated), the cytotoxicity at 10 µM was 11.9%.
On to `Cc1c(C)n2c(SCC(=O)N3CCCCCC3)nnc2[nH]c1=O`, for which the cytotoxicity at 10 µM came out at 0.0868%.
In the case of `Nc1cc2c(nn1)CCN(C(=O)CCc1ccc3c(c1)OCO3)C2`, the cytotoxicity at 10 µM came to 3.23%.
Then `Cc1nn(C)c(C)c1CC(=O)N1CCCC(n2ccnc2C)C1` (configuration not stated), with -5.36%.
On to `N#Cc1ncn(CC(=O)N2CCCC2c2cccs2)n1` (configuration not stated), for which the cytotoxicity at 10 µM is -21.7%.
For the molecule `Cn1cccc1C(=O)NCc1cn2c(n1)CN(Cc1cccnc1)CC2`, the cytotoxicity at 10 µM is -113%.
Then `Cc1ccc(-c2noc([C@@H]3C[C@H](NC(=O)NC(C)C)CN3C)n2)cc1`, with 3.31%; and `CC(NC(=O)N(C)Cc1ccc2c(c1)OCCO2)c1nncn1C` (configuration not stated), with -2.25%.
As to `COCc1ccc(CNc2cnn(C(C)(C)C)c(=O)c2Cl)cc1`, the cytotoxicity at 10 µM stood at 60.9%.
Next, `CCOc1ncccc1C(=O)N1CCCC(n2nc(C)nc2C)C1` (configuration not stated): -8.47%; `CO[C@H]1CCN(Cc2c(C)noc2C)[C@@H]2CN(Cc3cccnc3)C[C@H]12`: 5.55%; `Cc1c(C2CCCN(C(=O)C3CC3)C2)n2c(nc1=O)CCC2` (configuration not stated): -1.85%.
Then `CS(=O)(=O)CCC(=O)Nc1cc(F)ccc1OCC1CCCO1` (configuration not stated), with 3.41%.
As to `O=C1CO[C@H]2CN(C3CCOCC3)C[C@H]2N1Cc1ccc(F)cc1`, the cytotoxicity at 10 µM was -6.35%.
Then `O=C(c1ccoc1)N1CCCn2nnc(COCC3CC3)c2C1`, with -68.5%.
As for `O=C(NCCN1CCCCCC1=O)c1ccn(-c2ccc(F)cc2)n1`, the cytotoxicity at 10 µM was -8.62%.
With `O=C(Nc1ccccn1)N(CCO)Cc1ccccc1Br`, the cytotoxicity at 10 µM is -14.4%.
For the molecule `O=C(O)c1nnn(-c2ccc(F)c(F)c2)c1-c1ccncc1`, the cytotoxicity at 10 µM was 3.72%.
For the molecule `CCn1ncc2c(C(F)(F)F)cc(-c3ccn(C)n3)nc21`, the cytotoxicity at 10 µM is 4.75%.
With `O=C(CN1CCNCC1)NCc1ccc2sccc2c1`, the cytotoxicity at 10 µM worked out at 1.16%.
For `O=C(NCCc1ccc(F)cc1)NC1CCCc2c1cnn2CCO` (configuration not stated), the cytotoxicity at 10 µM was -3.46%.
With `NC(=O)c1cnn2c1NCC(CNCCc1cccs1)C2` (configuration not stated), the cytotoxicity at 10 µM was -9.63%.
As for `CC(C)NC(=O)N1CCN(CC2CC2)c2ncccc2C1`, the cytotoxicity at 10 µM is -108%.
As for `COc1ccc(-c2cn([C@H](CO)CC(C)C)nn2)cn1`, the cytotoxicity at 10 µM was -2.03%.
In the case of `Cn1cnnc1S(=O)(=O)Cc1cc(Cl)c2c(c1)OCO2`, the cytotoxicity at 10 µM is -36.6%.
In the case of `C=C(C)CNc1nc(CS(=O)(=O)c2ccccc2)cs1`, the cytotoxicity at 10 µM is -8.37%.
Take `COCCC1(CNC(=O)NCC2CCC2)CCC1`: the cytotoxicity at 10 µM is -10.1%.
Then `Cc1cscc1C(=O)NC1CC(=O)N(C(C)C)C1=O` (configuration not stated), with -6.51%; and `CN(C)C(=O)CN1CCOCC2(CCN(c3ncc(F)cn3)CC2)C1`, with 0.419%; and `Cc1cc(-c2cnc(N3CCSCC3)nc2C(C)C)on1`, with 16.8%.
Turning to `COc1ccc(CN2CCO[C@H]3[C@H](OCCN4CCCC4)CC[C@@H]32)cc1`, the cytotoxicity at 10 µM was found to be 0.471%.
Consider `Nc1cc(C(=O)N2CCCC3(C=Cc4ccccc4O3)CC2)ccn1` (configuration not stated), for which the cytotoxicity at 10 µM was found to be 13.7%.
Take `Cc1noc2nc(C3CCN(Cc4ccncc4)CC3)cc(C(F)F)c12`: the cytotoxicity at 10 µM came to 6.54%.
For the molecule `Cc1nn(-c2ccc(F)cc2)c2[nH]nc(N)c12`, the cytotoxicity at 10 µM was 13.6%.
`CCOc1ccc(-c2c(C#N)c(N)nc3c2COCC3)cn1`: the cytotoxicity at 10 µM is -0.339%.
As to `c1ccc(Cn2ccnc2CNCC2CCCN2c2cccnn2)cc1` (configuration not stated), the cytotoxicity at 10 µM is -9.86%.
On to `CCc1c(O)nc(SCC(=O)c2ccccc2)n(-c2ccccc2)c1=O`, for which the cytotoxicity at 10 µM was found to be 3.19%.
Turning to `COc1cccc([C@@H]2CN(C3CCCC3)C[C@H]2C(=O)O)c1`, the cytotoxicity at 10 µM is -5.89%.
Next, `Cc1cc(NCCN2CCNC2=O)nc2cc3c(cc12)CCC3`: 2.97%; `CCC(CNS(C)(=O)=O)Oc1ccccc1F` (configuration not stated): -6%; `O=C(NCCN1CCOCC1)c1nc(-c2ccc3[nH]ccc3c2)no1`: -7.53%.
For the molecule `C[C@@H]1CN(C(=O)C2CCS(=O)(=O)CC2)C[C@]1(C)O`, the cytotoxicity at 10 µM was -4.11%.
Then `CS(=O)(=O)N1C[C@H]2CC[C@@H](C1)N(CCC(=O)NCc1ccco1)C2`, with -17.9%; and `O=C(NCCn1ccnc1)c1cc(Br)c[nH]1`, with -5.2%.
Consider `CN(Cc1cn2c(n1)CN(C(=O)N(C)C)CC2)Cc1ccco1`, for which the cytotoxicity at 10 µM worked out at 4.44%.
As to `COC(=O)N1CCC(NC(=O)N2CCCC2c2ccsc2)CC1` (configuration not stated), the cytotoxicity at 10 µM was determined as 10.5%.
Turning to `CN(C)CCN1C(=O)CCC12CCCN(C(=O)C1CC=CC1)CC2` (configuration not stated), the cytotoxicity at 10 µM was determined as 3.7%.
For the molecule `CCn1c(C2CCCN(Cc3nccn3CCOC)C2)nn(C)c1=O` (configuration not stated), the cytotoxicity at 10 µM came to 7.3%.
On to `CC(c1ccc2c(c1)OCCO2)N(C)C(=O)c1ccnnc1` (configuration not stated), for which the cytotoxicity at 10 µM stood at 0.94%.
Then `Cc1cc(C)nc(N2CCC(C(=O)Nc3n[nH]c(C(C)C)n3)CC2)n1`, with 4.07%.
As to `O=C(c1cccs1)N1CCc2nnc(COc3cncnc3)n2CC1`, the cytotoxicity at 10 µM worked out at 8.13%.
As for `Cn1nc(Br)c2c(NCCNc3ncccn3)ncnc21`, the cytotoxicity at 10 µM turned out to be 11.3%.
Take `N[C@@H]1c2ccccc2C2(CCN(C(=O)c3ccc(CO)o3)CC2)[C@H]1O`: the cytotoxicity at 10 µM was determined as 3.92%.
With `CCNC(=O)C(C)NC(=O)Nc1ccccc1Cl` (configuration not stated), the cytotoxicity at 10 µM came to 5.72%.
For the molecule `Cc1ccccc1CN(C)C(=O)CN1CCCCC1Cn1cncn1` (configuration not stated), the cytotoxicity at 10 µM came out at 8.44%.
Turning to `CC1CC(=O)c2cc(C(=O)N3CCN(C)CC3)c(=O)[nH]c2C1` (configuration not stated), the cytotoxicity at 10 µM is -6.32%.
Turning to `CC(=O)Nc1ccc(-n2ccc3nc(N4CCCC4)ncc3c2=O)cc1`, the cytotoxicity at 10 µM is 2.24%.
For the molecule `Cc1ccc(C(=O)NCc2ccnc(C3CCCOC3)n2)s1` (configuration not stated), the cytotoxicity at 10 µM came to 5.29%.
On to `c1coc(CN2CCc3onc(Cn4cccc4)c3C2)c1`, for which the cytotoxicity at 10 µM was determined as 8.43%.
Then `CCc1[nH]ncc1C(=O)N1CCCC(n2cc(C)cn2)C1` (configuration not stated), with -11.4%; and `CCNC(=O)NCc1cnn(-c2ccc(F)cc2F)c1`, with -6.52%; and `CC(C)C1CN(S(=O)(=O)c2cccc(C#N)c2)CCS1` (configuration not stated), with 1.06%.
Then `Cc1cccc(-c2nnn3c2COC(CNCc2nccs2)C3)c1` (configuration not stated), with 4.51%; and `Cc1ccc(CN2Cc3c(C(=O)N4CCCC4)nn(C)c3C2)s1`, with -0.704%.
Then `COc1ccsc1C(=O)NC1CCN(c2ccc(C#N)cc2)CC1`, with -1.03%.
For the molecule `CC(CC(=O)N1CCCS1(=O)=O)c1ccccc1C(F)(F)F` (configuration not stated), the cytotoxicity at 10 µM is 8.92%.
In the case of `c1cncc(CNc2ccc3nc(C4CCNCC4)nn3c2)c1`, the cytotoxicity at 10 µM was -108%.
On to `Cn1[nH]c(CNc2cccc(Cl)c2)nc1=O`, for which the cytotoxicity at 10 µM is -0.165%.
Consider `Cc1cc(C(=O)N2CCN(Cc3ccsc3)CC2)n(C)n1`, for which the cytotoxicity at 10 µM amounted to 1.98%.

For the origin of these results see ChEMBL document CHEMBL4513216, “Probing the Open Global Health Chemical Diversity Library for Multistage-Active Starting Points for Next-Generation Antimalarials” (ACS Infect Dis, 2020).
